Screening data: PubChem, several laboratories
Shown are actives, neighbours in structure and some others; about 2.9% of the full set was active somewhere.
SENP8 block-1: inhibitors of human SENP8 protease. Q96LD8. purified SENP8, Z-RLRGG-aminoluciferin cleavage, luminescence. inhibition, % at 10 µM. 1.2% of 330,000 active. AID 2540; in the data active means inhibition above about 50%
Target sequence (Q96LD8 whole entry, looked up): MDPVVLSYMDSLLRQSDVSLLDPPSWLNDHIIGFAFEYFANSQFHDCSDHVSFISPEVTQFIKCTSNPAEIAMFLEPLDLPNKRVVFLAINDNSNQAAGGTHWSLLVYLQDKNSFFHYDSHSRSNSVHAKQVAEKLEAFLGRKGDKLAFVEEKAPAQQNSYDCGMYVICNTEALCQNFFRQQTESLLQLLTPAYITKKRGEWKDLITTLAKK
HSP90 refold inh: blocks HSP90-mediated luciferase refolding in reticulocyte lysate; inhibition, % at 5.6 µM; 0.91% of 290,000 active; Rabbit reticulocyte lysate, luciferase refolding luminescence, 3 h;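 active means inhibition above the screen-wide mean plus 3 SD, computed separately per campaign, cut at about 16% in these data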;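 further: inhibitors lower the luminescence because luciferase stays unfolded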
SENP7 block: inhibitors of human SENP7 protease. inhibition, % at 5 µM. Q9BQF6. recombinant SENP7, Z-RLRGG-aminoluciferin luminescence, 40 min. 1.5% of 330,000 active;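 active means inhibition above about 50% at the single test dose, limit read from the data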
SENP1 FRET inh: inhibitors of human SENP1 SUMO protease catalytic domain; Q9P0U3; recombinant SENP1 catalytic domain, CyPet-SUMO1-YPet FRET cleavage; inhibition, % at 10 µM; 0.21% of 360,000 active;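 active means inhibition at least 30% at 10 µM, raw YFP signal under a set limit, fluorescence ratio 0.5 to 1.5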
Target sequence (Q9P0U3 419-644 limits assumed): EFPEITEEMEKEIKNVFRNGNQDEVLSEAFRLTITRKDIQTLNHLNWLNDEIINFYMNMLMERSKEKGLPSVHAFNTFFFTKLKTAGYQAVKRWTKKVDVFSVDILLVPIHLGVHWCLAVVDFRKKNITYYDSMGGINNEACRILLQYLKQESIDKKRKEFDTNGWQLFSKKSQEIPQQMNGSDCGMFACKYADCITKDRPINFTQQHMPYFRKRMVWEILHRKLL
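Material – human SENP1 catalytic domain · Input – SENP1 enzyme, 20 pM final · Compound dosing – single concentration of 10 µM compound, 0.5% DMSO final · Timing – enzyme reaction for 50 min at room temperature, dark · Measured by – FRET fluorescence in CFP and YFP emission channels · Control set – no-enzyme wells low, DMSO-plus-enzyme wells high control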
SENP8 block-2: blocks human SENP8 cleavage of Nedd8 substrate. inhibition, % at 20 µM. recombinant SENP8, Nedd8 substrate fluorescence. 0.64% of 360,000 active. AID 602440; in the data active means inhibition mostly above about 40%, no sharp cut-off; inactive means mostly below about 27%
SENP6 block: SENP6 protease inhibition; AID 2599; 1.8% of 330,000 active; inhibition, % at 10 µM; Recombinant SENP6 catalytic domain, aminoluciferin luminescence;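 active means inhibition above about 50% at the single tested dose, limit read from the data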
SENP8 confirm: human SENP8 inhibition, confirmed. shares compounds with SENP7 block. Recombinant SENP8, Z-RLRGG-aminoluciferin luminescence, 60 min. inhibition, % at 12.5 µM. 40% of 6,200 active. AID 488912;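 active means mean inhibition across replicates above about 50%, limit read from the data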
SENP6 conf: human SENP6 inhibition, confirmed; shares compounds with SENP7 block; recombinant SENP6, Z-RLRGG-aminoluciferin luminescence; inhibition, % at 12.5 µM; 58% of 6,200 active; AID 488915
SENP7 conf: confirmation of human SENP7 protease inhibitors. recombinant SENP7, Z-RLRGG-aminoluciferin luminescence, 40 min. AID 488917. 69% of 6,200 active. shares compounds with SENP7 block. inhibition, % at 12.5 µM
Casp3 SENP sel: inhibits human caspase-3 in SENP selectivity test | 60% of 6,200 active | shares compounds with SENP7 block | purified caspase-3, Z-DEVD-aminoluciferin luminescence, 60 min | inhibition, % at 12.5 µM;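 active means mean inhibition above about 50%, limit read from the data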
Target sequence (P42574 28-227 limits assumed): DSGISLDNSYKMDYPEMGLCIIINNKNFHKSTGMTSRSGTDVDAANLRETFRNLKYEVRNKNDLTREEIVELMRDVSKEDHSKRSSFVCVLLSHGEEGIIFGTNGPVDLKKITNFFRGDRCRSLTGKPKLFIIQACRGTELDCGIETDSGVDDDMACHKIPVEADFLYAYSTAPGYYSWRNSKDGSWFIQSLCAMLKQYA
Luc interf: interferes with luciferase luminescence in SENP counter-screen; shares compounds with SENP7 block; Pre-incubated SENP8/Z-RLRGG-aminoluciferin, luciferase luminescence interference; inhibition, % at 12.5 µM; 39% of 6,200 active; AID 488919;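 active means mean inhibition above about 50% when retested at one dose, limit read from the data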
Of the large screens only hits and unclear results are named; the others gave an inactive call (follow-up assays come after a bar, where shown).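 How the source made its calls, unless noted: active means mean inhibition above about 50% in the one-dose retest (limit read from the data); inactive means the rest.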

Cc1ccc(NC(=O)CN(C)C(=O)COC(=O)c2ccc(Cl)cc2O)cc1	none (no result: HSP90 refold inh)
c1ccc([C@H]2CN3C(=N2)Sc2ccccc23)cc1	SENP8 block-1 88.9, SENP7 block 88.0, SENP6 block 93.5 (no result: HSP90 refold inh) | SENP8 confirm 93.2 | SENP6 conf 93.0 | SENP7 conf 99.7 | Casp3 SENP sel 88.0 | Luc interf 91.5
Cc1ccc(NC(=O)CCc2c(C)nn(-c3ccc(N4CCCCC4)nn3)c2C)cc1F	SENP6 block 55.9 | SENP8 confirm 60.8 | SENP6 conf 53.2 | SENP7 conf 76.7 | Casp3 SENP sel inactive | Luc interf inactive
O=c1cc(CO)occ1OCc1cccc(F)c1	none
CCOC(=O)c1ccc2nc(NC(=O)c3ccco3)sc2c1	SENP8 block-1 85.4, SENP7 block 89.8, SENP6 block 93.3 | SENP8 confirm inactive | SENP6 conf inactive | SENP7 conf 77.9 | Casp3 SENP sel 51.4 | Luc interf inactive
COc1ccc(-c2nc(C#N)c(N3CCCCCC3)o2)cc1	SENP7 block 83.9 | SENP8 confirm inactive | SENP6 conf inactive | SENP7 conf inactive | Casp3 SENP sel inactive | Luc interf inactive
CCOc1ccccc1/C=N/Nc1ccccc1[N+](=O)[O-]	none
CCS(=O)(=O)N1CCN(c2ccc([N+](=O)[O-])c(NCc3ccccc3)c2)CC1	none
COc1ccccc1C(=O)O/N=C(\N)c1ccccc1Cl	none
CCOc1cc(C=O)cc(N=Nc2cccc([N+](=O)[O-])c2)c1O	SENP8 block-1 82, SENP6 block 83 | SENP8 confirm inactive | SENP6 conf inactive | SENP7 conf inactive | Casp3 SENP sel inactive | Luc interf inactive
O=Nc1c2nc3ccccc3n(O)c-2c2ccccc12	SENP6 block 50.2 | SENP8 confirm inactive | SENP6 conf inactive | SENP7 conf inactive | Casp3 SENP sel 52.9 | Luc interf inactive
CC1(C)CC(=O)c2c(O)cc(OCc3ccc(Br)cc3)cc2O1	none
COc1cccc(C(=O)Nc2ccc(C3CC3(Cl)Cl)cc2)c1 (stereo not given)	SENP8 block-1 92, SENP7 block 94, SENP6 block 85 | SENP8 confirm 96 | SENP6 conf 97 | SENP7 conf 103 | Casp3 SENP sel 92 | Luc interf inactive
CCOC(=O)c1ccc(-n2cnc(-c3ccc([N+](=O)[O-])cc3)c2)cc1	none (no result: SENP8 block-1, HSP90 refold inh, SENP7 block, SENP6 block)
CC1CC(C)CN(c2cc(N(C)CCO)c([N+](=O)[O-])c3nonc23)C1 (stereo not given)	none
CC1(c2ccc(C#N)cc2)NC(=O)N(CC(=O)Nc2cc(S(=O)(=O)N3CCOCC3)ccc2Cl)C1=O (stereo not given)	none
Cc1cc(C=C2C(=O)c3ccccc3C2=O)c(C)n1-c1ccccc1	SENP8 block-1 74, SENP7 block 93, SENP6 block 92 | SENP8 confirm inactive | SENP6 conf inactive | SENP7 conf inactive | Casp3 SENP sel inactive | Luc interf inactive
Cc1csc2nc(CSc3nc4ccccc4o3)c(Br)n12	SENP6 block 56 | SENP8 confirm inactive | SENP6 conf inactive | SENP7 conf 55 | Casp3 SENP sel inactive | Luc interf inactive
CCC(=O)Nc1cccc(C(=O)OCC(=O)c2ccccc2Cl)c1	none
O=[N+]([O-])c1ccc(N2CCOCC2)cc1NC(c1ccccc1)c1ccccc1	none
CC(C)(C)c1ccc(-c2nnc(SCC(=O)NC3CC3)o2)cc1	none (no result: HSP90 refold inh)
Cc1ccc(SCc2cn3c(C)csc3n2)cc1	SENP8 block-1 75.1, SENP7 block 85.3, SENP6 block 83.9 | SENP8 confirm 80.3 | SENP6 conf 80.2 | SENP7 conf 95.8 | Casp3 SENP sel 85.9 | Luc interf 86.4
Cn1cc(-c2coc3c(C(=O)NCc4cccs4)cccc23)cn1	none (no result: SENP8 block-1, HSP90 refold inh, SENP7 block, SENP6 block)
COc1cccc(C(=O)COC(=O)c2cccs2)c1	SENP8 block-1 77.0, SENP7 block 86.2, SENP6 block 84.1 | SENP8 confirm inactive | SENP6 conf 80.8 | SENP7 conf 96.6 | Casp3 SENP sel 84.3 | Luc interf 82.2
Cc1ccc(-c2cc3nc(-c4ccccc4)cc(NCCCO)n3n2)cc1	none (no result: SENP8 block-1, HSP90 refold inh, SENP7 block, SENP6 block)
Cc1cc(OCC(=O)NC2CC(C)(C)NC(C)(C)C2)c2c(C)c(C)c(=O)oc2c1	none
COc1cccc(NC(=O)c2ccc(CN3CCOCC3)cc2)c1	SENP6 block 50 | SENP8 confirm inactive | SENP6 conf inactive | SENP7 conf 57 | Casp3 SENP sel 63 | Luc interf inactive
C=CCN(CC=C)c1cnn(-c2nc3ccccc3[nH]2)c(=O)c1Cl	SENP8 block-1 58, SENP7 block 77, SENP6 block 87 | SENP8 confirm 71 | SENP6 conf 77 | SENP7 conf 94 | Casp3 SENP sel 91 | Luc interf inactive
CCOc1ccc2nc(NC(=O)Nc3cccs3)sc2c1	SENP8 block-1 57.5, SENP6 block 67.6 | SENP8 confirm 51.0 | SENP6 conf 60.9 | SENP7 conf 82.1 | Casp3 SENP sel inactive | Luc interf inactive
O=C(O)c1cccc(NC(=O)c2cccc(S(=O)(=O)N3CCc4ccccc43)c2)c1	SENP6 block 54 | SENP8 confirm inactive | SENP6 conf inactive | SENP7 conf 70 | Casp3 SENP sel inactive | Luc interf inactive
CCCCc1nnc(NC(=O)Cn2cnc3ccccc3c2=O)s1	none
Cc1ccc(S(=O)(=O)NN2C(=O)/C(=C/c3cccc(F)c3)SC2=S)cc1	none
C(=N\Nc1nc(-c2ccccc2)cs1)/c1cccs1	SENP6 block 64 | SENP8 confirm 63 | SENP6 conf 65 | SENP7 conf 88 | Casp3 SENP sel inactive | Luc interf inactive
Cc1ccc2nc(N3C(=O)CNC3=S)sc2c1	SENP8 block-1 91.3, SENP7 block 89.0, SENP6 block 94.2 | SENP8 confirm inactive | SENP6 conf 92.5 | SENP7 conf 100.3 | Casp3 SENP sel 94.6 | Luc interf inactive
Cn1c(Nc2ccc(F)cc2)nc2ccccc21	none
CCOc1cc(C2NN=C(c3ccccc3)S2)ccc1OCc1ccc(F)cc1 (stereo not given)	SENP8 block-1 50.2, SENP6 block 82.9 | SENP8 confirm inactive | SENP6 conf 71.5 | SENP7 conf 93.6 | Casp3 SENP sel 75.4 | Luc interf 70.2
